Measurements collected from several papers.
Protocols differ between the studies behind these lines.
Effect on: cell growth or viability

SMILES	cell line	assay	setting	IC50
O=C(Nc1cccc(CO)c1)c1c[nH]c2ccc(Cl)cc12	SK-N-BE(2)-C	MTT	–	14 µM
COc1ccc(C[C]2([Ti+2][C]3(Cc4ccc(OC)cc4)C=CC=C3)C=CC=C2)cc1.[Cl-].[Cl-]	HEK-293T	XTT	24 h	> 200 µM
COc1cc(Nc2nccc(-c3cnn4nc(OC)ccc34)n2)cc(C(F)(F)F)c1	NCI-H2009	ATP luminescence	–	0.71 µM
COC(=O)CN=c1scc(-c2ccccc2)n1-c1ccc(Cl)cc1	PANC-03-27	MTT	72 h	22.1 µM
C=CC(=O)Nc1cc(Nc2nccc(-c3cn(C)c4ccccc34)n2)c(OC)cc1N(C)CCN(C)C	A-431	ATP luminescence	72 h	0.249 µM
Cc1[nH]c(/C=C2\C(=O)Nc3ccc(S(=O)(=O)N(C)c4cccc(Cl)c4)cc32)c(C)c1C(=O)N1CCN(C)CC1	human Myoblast	–	72 h	3.85 µM
Cc1ccncc1-c1ccc2oc(C(=O)c3cc(O)c(O)c(O)c3)cc2c1	HEK-293T	ATP luminescence	72 h	0.79 µg/mL
N[C@@H](CC(=O)N1CCN(C(c2ccc(F)cc2)c2ccc(F)cc2)CC1)C(=O)N1Cc2ccccc2C1	TF-1	ATP luminescence	48 h	28.8 µM
O=c1[nH]cc(S(=O)(=O)Nc2cccc(-c3nnc(-c4cccc(Cl)c4)o3)c2)c(=O)[nH]1	NCI-H292	MTT	24 h	3.81 µM
COC(=O)CN=c1scc(-c2ccccc2)n1-c1ccc(C)cc1	PANC-03-27	MTT	72 h	10.8 µM
COc1cc(-c2ncn(/C=C\C(=O)OC(C)C)n2)cc(C(F)(F)F)c1	SKNO-1	–	72 h	0.058 µM
COC1=C2C[C@@H](C)C[C@H](OC)[C@H](O)[C@@H](C)/C=C(\C)[C@H](OC(N)=O)[C@@H](OC)/C=C\C=C(/C)C(=O)NC(=CC1=O)C2=O	A-431	MTT	–	0.048 µM
COc1cc([C@@H]2c3cc4c(cc3[C@@H](O[C@@H]3O[C@@H]5CO[C@@H](C)O[C@H]5[C@H](O)[C@H]3O)[C@H]3COC(=O)[C@H]23)OCO4)cc(OC)c1O	CCD-18Co	MTS	72 h	40.3 µM
COc1ccc(Oc2ccccc2NC(=O)CNC(=O)c2cccc3ccccc23)cc1	SK-N-AS	–	–	0.091 µM
Nc1ccn([C@@H]2O[C@H](CO)[C@@H](O)C2(F)F)c(=O)n1	PANC-03-27	MTT	72 h	0.42 µM
COc1cc2nccc(Oc3ccc(NC(=O)C4(C(=O)Nc5ccc(F)cc5)CC4)cc3)c2cc1OC	human Myoblast	–	72 h	0.14 µM
COc1cccc(Oc2ccccc2NC(=O)CNC(=O)c2cccc3ccccc23)c1	SK-N-BE(2)-C	–	–	0.236 µM
O=C(NCc1ccc(CO)cc1)c1c[nH]c2ccc(Cl)cc12	SK-N-BE(2)-C	MTT	–	17 µM
C[C@@H](Oc1cc(-c2cnn(C3CCNCC3)c2)cnc1N)c1c(Cl)ccc(F)c1Cl	human Myoblast	–	72 h	1.84 µM
[Cl-].[Cl-].[Ti+4].c1cc[cH-]c1.c1cc[cH-]c1	HEK-293T	XTT	24 h	> 200 µM
COC(=O)CN=c1scc(-c2ccccc2)n1-c1ccc(OC)cc1	PANC-03-27	MTT	72 h	11.5 µM
CC(=O)Oc1ccc2c(c1)C(C)=CC(C)(C)N2Cc1ccccc1	Huh-7	MTT	72 h	25 µM
CC(C)C[C@H](NC(=O)[C@H](Cc1ccccc1)NC(=O)c1cnccn1)B(O)O	NCI-H292	ATP luminescence	–	0.0093 µM
O=C(CNC(=O)c1cccc2ccccc12)Nc1ccccc1Oc1ccc(O)cc1	SK-N-AS	–	–	0.156 µM
Cc1cc(NC(=O)c2cccc3cc(-c4cccc5[nH]nc(N)c45)ccc23)ccc1F	D283	CCK-8	72 h	> 20 µM
Cc1ccc2nc(-c3ccccc3O)[nH]c2c1	HepG2	MTT	48 h	26.1 µM
CCCCNS(=O)(=O)c1ccc(-c2ccc3oc(C(=O)c4cc(O)c(O)c(O)c4)cc3c2)cc1	HEK-293T	ATP luminescence	24 h	15 µg/mL
COc1cccc(Oc2ccccc2NC(=O)[C@H](C)NC(=O)c2cccc3ccccc23)c1	SK-N-AS	–	–	1.5 µM
O=C1/C(=C/c2cc(O)c(O)c(O)c2)Oc2cccc(O)c21	HEK-293T	ATP luminescence	24 h	> 32 µg/mL
O=CC[C@@H](O)[C@H](O)[C@H](O)CO	A-431	MTT	3 h	> 6000 µM
